Reference: PubChem BioAssay AID1496 (Sanford-Burnham Center for Chemical Genomics, 2009)
Values joined by “and” are separate entries in the source; they are usually repeats but may differ in a detail not shown here. Identical values can stand only once. Among all 220,000 compounds or so, about 990 (0.45%) were called active.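 How the source made its calls: active means inhibition over about 50% at 20 µM in the single-dose screen (limit read from the data); inactive means the rest.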 The entries come from a sample that favours actives as a whole. Some structures have more than one record in an assay (separate samples or runs), and their calls can disagree.

Target: Runt-related transcription factor 1 (Homo sapiens) + Core-binding factor subunit beta (Homo sapiens) (UniProt Q01196+Q13951)
Sequence (Q01196 whole entry, looked up): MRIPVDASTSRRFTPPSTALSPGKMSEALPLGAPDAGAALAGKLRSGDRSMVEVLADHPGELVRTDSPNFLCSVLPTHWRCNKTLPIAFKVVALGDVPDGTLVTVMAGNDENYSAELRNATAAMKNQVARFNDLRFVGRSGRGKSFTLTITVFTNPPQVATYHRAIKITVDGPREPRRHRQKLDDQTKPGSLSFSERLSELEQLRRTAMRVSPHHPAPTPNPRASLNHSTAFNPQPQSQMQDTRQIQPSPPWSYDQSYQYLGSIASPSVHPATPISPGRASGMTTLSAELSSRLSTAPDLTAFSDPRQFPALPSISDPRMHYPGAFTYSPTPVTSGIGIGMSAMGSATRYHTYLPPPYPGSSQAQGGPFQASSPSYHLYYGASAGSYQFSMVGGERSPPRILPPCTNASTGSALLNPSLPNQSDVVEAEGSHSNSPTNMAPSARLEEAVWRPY
Sequence (Q13951 whole entry, looked up): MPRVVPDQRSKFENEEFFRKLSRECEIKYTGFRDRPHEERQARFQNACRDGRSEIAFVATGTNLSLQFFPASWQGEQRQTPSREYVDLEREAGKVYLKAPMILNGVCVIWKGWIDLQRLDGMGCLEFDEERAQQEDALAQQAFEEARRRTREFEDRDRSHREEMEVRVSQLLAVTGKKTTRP
Assay: inhibitors of RUNX1 Runt–CBFb binding, primary screen, biochemical, FRET, Cerulean-Runt, Venus-CBFb, uHTS (AID 1496);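 further: 0% = DMSO wells and 100% = excess unlabeled CBFb competitor control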
Details: Cerulean-Runt/Venus-CBFb FRET ratio 530/480, 1 h; at 20 µM; stronger effect = higher value
In short: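 Reagent – Venus-CBFb binding partner, 100 nM · Assay system – Cerulean-tagged RUNX1 Runt domain (FRET donor) fusion protein · Input – 100 nM per protein · Incubation – two 1 h room-temperature incubations shielded from light · Measured by – FRET fluorescence · Medium – Tris buffer pH 7.5 with salts and BSA · Benchmarks – unlabeled CBFb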

inhibition, 44.8% (inactive) and 56.4% (active):
CCN1C(=O)/C(=C2/Sc3ccccc3N2CCCS(=O)(=O)O)SC1=S

inhibition, inactive:
CCOC(=O)c1c(NC(=S)Nc2ccccc2C)sc2c1CCC2 10.3%
CCOC(=O)c1c(NC(=O)NC(C)(C)C)sc2c1CCN(C)C2 4.1%
CCN(CC)S(=O)(=O)c1ccc(N2CCOCC2)c(C(=O)O)c1 1%
CCOc1ccc2nc(N3CCCN(C(=O)Nc4ccccc4C)CC3)c(C#N)cc2c1 29.2%
COC(=O)c1ccc(C(=O)OC)c(NC(=S)N2CCN(c3ccc(F)cc3)CC2)c1 8.1%
O=C(CSc1ccc(-c2ccco2)nn1)NCc1ccc2c(c1)OCO2 16.4%
O=C(Oc1ccccc1)Oc1ccc2c(c1)oc(=O)c1ccccc12 -1%
CC(=O)c1sc(NC(=O)CCCOc2ccccc2C)nc1C 0.4%
O=C1c2ccccc2S(=O)(=O)N1CC(O)Cn1c2ccccc2c2ccccc21 (stereo not drawn) -0.7%
Cc1ccc(-n2c(=O)c(C#N)cc3c(=O)n4ccccc4nc32)cc1C 19.9%
O=C(O)c1ccccc1OCc1ccccc1Cl 2.6%
COCCNC(=S)N1CCN(C)CC1 0.5%
COc1cccc2c(=O)n(CC(=O)N3CCCCCC3)ccc12 0.5%
CCc1nc2sc3c(Cl)ncnc3c2c2c1CCCC2 -0.7%
Cn1c(CC2Sc3ccccc3NC2=O)nnc1SCC(=O)c1ccc(Cl)cc1 (stereo not drawn) 1.9%
CCOC(=O)N1CCN(C(=O)c2cc3c(ccc4ccccc43)oc2=O)CC1 2.5%
Fc1cc(F)c2nc(Nc3nc4c(F)cccc4s3)sc2c1 0.3%
CCC(=O)c1ccc(OCC(=O)Nc2ccc3nc(C)sc3c2)cc1 1.3%
COC(=O)C1=C(C)OC(N)=C(C#N)C1c1cc(OC)ccc1OC (stereo not drawn) -2.5%
O=[N+]([O-])c1ccc2c(c1)C(O)n1nc(-c3ccccc3)nc1S2 (stereo not drawn) -0.7%
CCC(=O)/C=C1\Sc2ccccc2N1CC 1.3%
COc1ccc2c(CN3CCN(S(=O)(=O)c4cccs4)CC3)cc(=O)oc2c1 -1.9%
Cc1noc(C)c1COC(=O)COc1ccc(-c2ccccc2)cc1 -2.6%
COc1cccc(CC(=O)Nc2ccc(-c3csc(C)n3)cc2)c1 -1.8%
O=[N+]([O-])c1cccc(-c2nnc3c4ccccc4c4ccccc4n23)c1 4.4%
O=S(=O)(Nc1ccc(OC(F)(F)F)cc1)c1cccc2nonc12 -2.4%
O=C(O)CCc1cccnc1 -0.7%
CC(=O)Oc1ccc(NC(=O)CCC2CCCCC2)c(C(=O)O)c1 -13.2%
COC(=O)Cc1cc(=O)oc2c(C)c(O)ccc12 19.3%
COc1ccc(CCNC(=O)CCn2c(=O)c3ccccc3n(CC(=O)NCC3CCCO3)c2=O)cc1OC (stereo not drawn) -1.8%
COc1ccc(Cl)cc1C(=O)NNC(=O)c1nc2nc(C)cc(C)n2n1 -0.8%
Cc1cc(F)ccc1NC(=O)C(C)n1c2ccccc2c2nc(=O)cc(C)n21 (stereo not drawn) 1.5%
O=C(C[n+]1cc(-c2ccc(Cl)c(Cl)c2)n2c1CCC2)c1cccs1 1.5%
CCc1ccnc(NS(=O)(=O)c2ccc3c(c2)OCCO3)c1 2.3%
CCN(CC)CCn1c(N)c(S(=O)(=O)c2ccccc2)c2nc3ccccc3nc21 5.9%
O=C(NNS(=O)(=O)c1ccccc1)c1cnn(-c2ccc(Cl)cc2)c1C(F)(F)F 1.6%
Cc1ccc(-c2nc3ccccc3[nH]c2=O)cc1 1.4%
CCn1c(=N)c(C(=O)NCCCOC)cc2c(=O)n3cccc(C)c3nc21 19.3%
CCNc1nc(NCC)nc(N/N=C/c2ccc(O)c(OC)c2)n1 10%
COc1ccc(-c2csc3ncnc(Oc4ccc5c(C)cc(=O)oc5c4)c23)cc1 -0.5%
CCN1CCN(c2nc(Nc3cccc(F)c3)nc(N)c2[N+](=O)[O-])CC1 -0.1%
COc1ccc(/C=N/NS(=O)(=O)c2ccc(NC(C)=O)cc2)cc1 0.8%
COc1ccccc1C1CCN(c2ccc([N+](=O)[O-])cn2)CC1 0.4%
COc1ccc2[nH]c(=S)cc(C)c2c1 30.9%
CN(C)CCCn1c(N)c(C#N)c2nc(C#N)c(C#N)nc21 42.7%
O=C(Cc1cccc2ccccc12)NNC(=O)Nc1ccc(Cl)cc1 1.3%
CC(C)Sc1nnc([C@H](Cc2ccccc2)NC(=O)OC(C)(C)C)o1 4.8%
CCN(CC)CCn1c2ccc(Cl)cc2c2nc(C)sc21 0.5%
Cc1cccn2c(=O)c3cc(C(=O)N4COCC4(C)C)n(C)c3nc12 -1.7%
O=S(=O)(NC(=S)Nc1ccccc1)c1ccc(F)cc1 26.8%
COCCCNC(=S)NC(=O)c1ccc([N+](=O)[O-])cc1 4.5%
Cc1cc(Nc2ccc(Cl)cc2)nc(N2CCOCC2)n1 0.3%

inhibition, active:
CCC(=O)Nc1c(S(=O)(=O)c2ccccc2)c2nc3ccccc3nc2n1Cc1ccccc1 78.8%
NC(=O)c1c(Nc2nc3c(F)cccc3s2)sc2c1CCCC2 117%
CCCn1c(=NC(C)=O)c(C(=O)OCC)cc2c(=O)n3ccccc3nc21 101%
CCOc1cccc(/C=N/N2C(=O)CSC2=S)c1O 51.1%
Brc1ccc(CSc2ccc(-c3ccco3)nn2)cc1 53.3%
Cc1cc(C)c2c3c(sc2n1)C(c1ccccc1)C(C#N)=C(N)O3 (stereo not drawn) 66.6%
OCCN1CCN(C(=S)c2ccc(-c3ccccc3)cc2)CC1 53.6%
COc1ccc2nc(N3CCCC(O)C3)c(C#N)cc2c1 (stereo not drawn) 81.1%
Cc1ccc(/C=C(\C#N)C(=O)Nc2cccc3ncccc23)o1 125%
COC(=O)Cn1c2ccc(C)cc2c2nc(C)sc21 50.7%
